Test results from PMC9771833 (International Journal for Parasitology: Drugs and Drug …, 2022).

What was measured:
[1] = system: Plasmodium berghei NAT (atovaquone-resistant strain); experiment: Hematological analysis of P. berghei NAT-infected mice; type: in vivo
How it was run: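 Same P. berghei NAT-infected ICR-1 mouse model: 10^7 infected erythrocytes given i.p., test compound or control drug once daily for 4 days from 1 dpi. Blood was taken at 3, 6, 9 and 12 dpi and run on an automated blood cell counter for WBC, RBC, haemoglobin and hematocrit.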

[2] = system: Plasmodium berghei NAT (atovaquone-resistant strain); experiment: 4-day suppression test in P. berghei NAT-infected ICR mice; type: in vivo
How it was run: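 Female 7-week-old ICR-1 mice (6/group) infected i.p. with 10^7 P. berghei NAT-infected erythrocytes. Dosing began 1 dpi: test compound at 10, 20 or 30 mg/kg, once daily for 4 days. Controls were DHA 10, atovaquone 4 and chloroquine 10 mg/kg, given i.v. once daily for 4 days. Parasitemia was measured daily by FACS of tail blood. Weight and survival were recorded daily to 15 dpi.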

[3] = In vitro cytotoxicity in Vero cells; type: cell-based, African green monkey (Chlorocebus sp.); settings: African green monkey, Vero cells (kidney epithelial cells), CC50, Vero cell, mean ± SD
How it was run: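 Vero cells were pre-seeded 12 h, then exposed to serially diluted test compound or control drugs for 48 h. Viability was read with CellTiter 96 AQueous One reagent at 490 nm absorbance. CC50 was calculated from the concentration–response data.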

[4] = system: Plasmodium falciparum 3D7; type: cell-based; settings: 3D7 (CQ Sensitive); relative to SKM13
[5] = system: eIF2α phosphorylation (ER stress response); experiment: Western blotting of phosphorylated eIF2α in trophozoite lysates; type: cell-based, Plasmodium falciparum; settings: trophozoites treated 90 min, Western blot
How it was run: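 P. falciparum trophozoite cultures (5% hematocrit, 5% parasitemia) were plated 10–12 h, then drug-treated at 37 °C. Parasites were freed with 0.15% saponin, lysed in RIPA, run on 10% Bis-Tris SDS-PAGE and transferred to PVDF. Blots were blocked in 5% BSA and probed overnight at 4 °C with anti-phospho-eIF2α (1:1000), anti-eIF2α (1:3000) and anti-PfEF1α (5 μg/mL) as loading control. Detection used HRP secondaries and ECL.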

[6] = system: P. f K1 (CQ Resistant); type: cell-based, Plasmodium falciparum; settings: relative to SKM13

SMILES	WBC counts ([1]; 4 mg/kg, compared with infected untreated mice (WBC increased at 9 to 12 dpi))	body weight ([2]; 4 mg/kg)	parasitemia density ([2]; 4 mg/kg i.v.)	survival rate ([2]; 4 mg/kg i.v. once a day for four days, 15 dpi, ICR mice n = 6) [%]	CC50 at 48 h [3] [µM]	Relative SI [4]	phosphorylation of eIF2α [5]	WBC counts, HCT and Hgb ([1]; 10 mg/kg, infected mice, 3-12 dpi)	Relative SI [6]	body weight ([2]; 10 mg/kg)	parasite density (parasitemia) ([2]; 10 mg/kg i.v., all observation period, p < 0.001)
O=C1C(O)=C([C@H]2CC[C@H](c3ccc(Cl)cc3)CC2)C(=O)c2ccccc21 [Atovaquone]	same pattern of haematological result	decreased	did not suppress parasitemia density	33							
CCN(CC)CCCC(C)Nc1ccnc2cc(Cl)ccc12 (centres unmarked) [Chloroquine]					120 ± 16.4	20.93	did not increase phosphorylation of eIF2α	did not affect	7.81	maintained normal mouse body weight	significantly reduced
C[C@H]1[C@@H](O)O[C@@H]2O[C@@]3(C)CC[C@H]4[C@H](C)CC[C@@H]1[C@@]24OO3 [DHA, Dihydroartemisinin]					31.3 ± 8.94	4.84			3.97		
